Measurements taken from ChEMBL document CHEMBL4270526, “A novel NAE/UAE dual inhibitor LP0040 blocks neddylation and ubiquitination leading to growth inhibition and apoptosis of cancer cells” (Eur J Med Chem, 2018).
Active and inactive are the calls of the source. The rule behind the calls is not given here.

Experiments:
[1] = Hemolytic activity against rabbit erythrocytes assessed as hemolysis at 100 uM measured after 1 hr; type: ADME, cell-based, Oryctolagus cuniculus, Erythrocyte; settings: read-out: Activity
Procedure, shortened: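 Rabbit erythrocytes pelleted at 3000 rpm for 10 min, washed twice and resuspended in PBS. Mixed 1:1 with 200 μM compound solution in PBS, 1 h at 37 °C. PBS served as 0% and 1% Triton X-100 as 100% hemolysis. After centrifugation, supernatant hemoglobin read at 540 nm; % hemolysis calculated relative to the Triton and PBS controls.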

SK-OV-3 = assay: Antiproliferative activity against human SKOV3 cells after 48 hrs by CCK8 assay; type: functional, cell-based; settings: SK-OV-3, 48 h
Procedure, shortened: (§1)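 Cells seeded at 6 × 10^3 cells/well and left 12 h at 37 °C, 5% CO2. Medium then replaced with serial compound dilutions, bortezomib as positive control. After 48 h, CCK-8 added for 4 h and absorbance read at 450 nm. Three repeats; IC50 from normalized nonlinear regression of inhibition curves.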

BXPC-3 = assay: Antiproliferative activity against human BxPC3 cells after 48 hrs by CCK8 assay; type: functional, cell-based; settings: BXPC-3, 48 h; procedure, shortened: as §1
HCT-116 = assay: Antiproliferative activity against human HCT116 cells after 48 hrs by CCK8 assay; type: functional, cell-based; settings: HCT-116, 48 h; procedure, shortened: as §1
A549 = assay: Antiproliferative activity against human A549 cells after 48 hrs by CCK8 assay; type: functional, cell-based; settings: A549, 48 h; procedure, shortened: as §1
K562 = assay: Antiproliferative activity against human K562 cells after 48 hrs by CCK8 assay; type: functional, cell-based; settings: K562, 48 h; procedure, shortened: as §1
AGS = assay: Antiproliferative activity against human AGS cells after 48 hrs by CCK8 assay; type: functional, cell-based; procedure, shortened: as §1
[2] = Antiproliferative activity against human LO2 cells after 48 hrs by CCK8 assay; type: cell-based, L02; settings: read-out: LC50
[3] = Antiproliferative activity against HEK293T cells after 48 hrs by CCK8 assay; type: cell-based, HEK-293T; settings: human, read-out: LC50
[4] = Antiproliferative activity against HUVEC after 48 hrs by CCK8 assay; type: cell-based; settings: human, read-out: LC50
[5] = target: T1, NEDD8 activating enzyme (Homo sapiens) (UniProt Q8TBC4+Q13564); assay: Inhibition of NAE in human AGS cells assessed as reduction in Cullins-NEDD8 conjugation level at 10 to 90 uM after 24 hrs by Western blot analysis; type: cell-based
[6] = target: T1, NEDD8 activating enzyme (Homo sapiens); assay: Inhibition of NAE-mediated CRL neddylation in human AGS cells assessed as increase in CDT1 level after 24 hrs by Western blot analysis; type: cell-based
Procedure, shortened: (§2)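 AGS cells given 2, 4, 6, 8 or 10 μM compound or 0.1% DMSO for 24 h, washed in ice-cold PBS and lysed in RIPA on ice. Equal protein loads run by SDS-PAGE: non-reducing for NEDD8/SUMO/Ub conjugates, reducing for p27, NRF2, CDT1 and cleaved caspase-3. Blotted to PVDF with primary antibody overnight at 4 °C and HRP secondary, ECL detection, densitometry. Three repeats.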

[7] = target: T1, NEDD8 activating enzyme (Homo sapiens); assay: Inhibition of NAE in human AGS cells assessed as reduction in Uba3-NEDD8 conjugation level at 10 to 90 uM after 24 hrs by Western blot analysis; type: cell-based
[8] = target: T1, NEDD8 activating enzyme (Homo sapiens); assay: Inhibition of NAE-mediated CRL neddylation in human AGS cells assessed as increase in NRF2 level after 24 hrs by Western blot analysis; type: cell-based; procedure, shortened: as §2
[9] = target: T1, NEDD8 activating enzyme (Homo sapiens); assay: Inhibition of NAE-mediated CRL neddylation in human AGS cells assessed as increase in p27 level after 24 hrs by Western blot analysis; type: cell-based; procedure, shortened: as §2
[10] = target: T1, NEDD8 activating enzyme (Homo sapiens); assay: Inhibition of NAE in human AGS cells assessed as reduction in Ubc12-NEDD8 conjugation level at 10 to 90 uM after 24 hrs by Western blot analysis; type: cell-based

| Structure (SMILES) | hemolysis at 1 h, 100 µM [1] [%] | IC50 (SK-OV-3) [µM] | IC50 (BXPC-3) [µM] | IC50 (HCT-116) [µM] | IC50 (A549) [µM] | IC50 (K562) [µM] | IC50 (AGS) [µM] | CC50 at 48 h [2] [µM] | CC50 at 48 h [3] [µM] | CC50 at 48 h [4] [µM] | inhibition [5] | inhibition [6] | inhibition [7] | inhibition [8] | inhibition [9] | inhibition [10] |
| --- | --- | --- | --- | --- | --- | --- | --- | --- | --- | --- | --- | --- | --- | --- | --- | --- |
| O=c1cc(C#Cc2cccnc2)c2ccc(N3CCC(NCCc4ccccc4)CC3)cc2o1 | < 10 | 7.7 | 4.33 | 2.69 | 3.35 | 3.3 | 1.66 | – | – | – | – | – | – | – | – | – |
| Cc1cc(-c2cc(=O)oc3cc(N4CCC(NCCc5ccccc5)CC4)ccc23)ccc1C(F)(F)F | – | 5.94 | 7.67 | 6 | 3.09 | 3.29 | 1.39 | – | – | – | – | – | – | – | – | – |
| O=c1cc(C#CC2(O)CCCCC2)c2ccc(N3CCC(NCCc4ccccc4)CC3)cc2o1 | – | 4.35 | 2.01 | 2.79 | 2.48 | 2.63 | 1.71 | – | – | – | – | – | – | – | – | – |
| CC(C)C[C@H](NC(=O)[C@H](Cc1ccccc1)NC(=O)c1cnccn1)B(O)O [BORTEZOMIB] | – | – | – | – | – | – | – | 0.398 | 0.016 | 0.018 | – | – | – | – | – | – |
| O=c1cc(-c2c[nH]nn2)c2ccc(N3CCC(NCCc4ccccc4)CC3)cc2o1 | – | > 30 | > 30 | > 30 | > 30 | > 30 | > 30 | – | – | – | – | – | – | – | – | – |
| NS(=O)(=O)OC[C@@H]1C[C@@H](n2ccc3c(N[C@@H]4CCc5ccccc54)ncnc32)C[C@@H]1O | 5.8 | – | – | – | – | – | – | 9.01 | 6.17 | 4.79 | – | – | – | – | – | – |
| O=c1cc(C#CC2CCCCC2)c2ccc(N3CCC(NCCc4ccccc4)CC3)cc2o1 | – | 4.17 | 4.08 | 2.81 | 2.99 | 1.17 | 1.13 | – | – | – | – | – | – | – | – | – |
| O=c1cc(-c2cnc(O)nc2O)c2ccc(N3CCC(NCCc4ccccc4)CC3)cc2o1 | – | > 30 | > 30 | > 30 | > 30 | > 30 | > 30 | – | – | – | inactive | inactive | inactive | inactive | inactive | inactive |
| O=c1cc(-c2ccc(Oc3ccccc3)cc2)c2ccc(N3CCC(NCCc4ccccc4)CC3)cc2o1 | – | 3.22 | 2.82 | 6.11 | 3.83 | 1.53 | 1.26 | – | – | – | – | – | – | – | – | – |
| Cc1ccc(-c2cc(=O)oc3cc(N4CCC(NCCc5ccccc5)CC4)ccc23)cc1C | – | 6.42 | 8.44 | 5.82 | 3.77 | 3.26 | 1.89 | – | – | – | – | – | – | – | – | – |
| O=c1cc(C#Cc2cccc(Cl)c2)c2ccc(N3CCC(NCCc4ccccc4)CC3)cc2o1 | < 10 | 7.5 | 1.33 | 4.27 | 3.1 | 1.32 | 1.42 | – | – | – | – | – | – | – | – | – |
| Clc1ccc(CCNC2CCN(Cc3ccccc3)CC2)c(Cl)c1 | – | 9.26 | 12.4 | 10.6 | 5.55 | 5.51 | 9.92 | – | – | – | – | – | – | – | – | – |
